Reference: ChEMBL document CHEMBL1124476, “1-(2-aminoethyl)-6-aryl-4H- [1,2,4]triazolo[4,3-a][1,4]benzodiazepines with diuretic and natriuretic activity” (J Med Chem, 1989)

Legend:
Rattus norvegicus [1] = assay: Mean excretion of chloride in conscious rats at a dose of 3.0 mg/kg given orally; assay type: ADME, organism-based; set-up: dose 3 mg/kg, route oral; settings: in vivo, po
Outline: (§1)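 Secondary dose-response in male Sprague-Dawley rats (~160 g), fasted and hydrated as in the primary screen. Oral gavage at 0.3-100 mg/kg in 25 mL/kg saline/0.5% CMC, three cages of two rats per dose. Urine collected 5 h; Na, K, Cl, HCO3 measured. Values are mean excretion (mequiv), compared with controls at P < 0.05.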

[2] = Diuretic activity at 40 mg/kg (screening dose-84.7 umol/kg) in […] in a one stage experiment; T/C = urine vol of treated rats / urine vol of control rats; assay type: functional
Outline: (§2)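 40 mg/kg given by gavage in 25 mL/kg 0.9% saline with 0.5% (carboxymethyl)cellulose. Four rats per agent, two per metabolism cage; 20 controls; 5 h urine. T/C = treated/control urine volume. Stage-1 T/C of 1.66 or more leads to stage 2; product T/C1·T/C2 of 3.34 or more counts as active.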

Rattus norvegicus [3] = species: Rattus norvegicus; assay: […]; assay type: ADME, organism-based, Urine; set-up: dose 30 mg/kg, route oral; settings: in vivo, po, 30 mg/kg
Outline: (§3)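 Male Sprague-Dawley rats, about 160 g, fasted 24 h and water withheld 1 1/2 h beforehand; food and water withheld during the test. Dosing by gavage with 25 mL/kg 0.9% saline containing 0.5% (carboxymethyl)cellulose, agent dissolved or suspended. Three cages of two rats each per dose, held in metabolism cages. Urine collected over 5 h. Volume given in mL, Na+ in mequiv. Significance versus control at P < 0.05.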

Rattus norvegicus [4] = assay: Mean excretion of sodium in conscious rats at a dose of 0.3 mg/kg given orally; assay type: ADME, organism-based; set-up: dose 0.3 mg/kg, route oral; settings: in vivo, po; outline: as §3
Rattus norvegicus [5] = species: Rattus norvegicus; assay: […]; assay type: ADME, organism-based, Urine; set-up: dose 3 mg/kg, route oral; settings: in vivo, po, 3 mg/kg; outline: as §3
Rattus norvegicus [6] = assay: Mean excretion of chloride in conscious rats at a dose of 10 mg/kg given orally; assay type: ADME, organism-based; set-up: dose 10 mg/kg, route oral; settings: in vivo, po; outline: as §1
Rattus norvegicus [7] = assay: Mean excretion of […] in conscious rats at a dose of 1.0 mg/kg given orally; assay type: ADME, organism-based; set-up: dose 1 mg/kg, route oral; settings: in vivo, po; outline: as §3
Rattus norvegicus [8] = assay: Mean excretion of sodium in conscious rats at a dose of 3.0 mg/kg given orally; assay type: ADME, organism-based; set-up: dose 3 mg/kg, route oral; settings: in vivo, po; outline: as §3
Rattus norvegicus [9] = assay: Mean excretion of chloride in conscious rats at a dose of 1.0 mg/kg given orally; assay type: ADME, organism-based; set-up: dose 1 mg/kg, route oral; settings: in vivo, po; outline: as §1
Rattus norvegicus [10] = species: Rattus norvegicus; assay: […]; assay type: ADME, organism-based, Urine; set-up: dose 100 mg/kg, route oral; settings: in vivo, po, 100 mg/kg; outline: as §3
Rattus norvegicus [11] = species: Rattus norvegicus; assay: […]; assay type: ADME, organism-based, Urine; set-up: dose 10 mg/kg, route oral; settings: in vivo, po, 10 mg/kg; outline: as §3
[12] = Diuretic activity at 40 mg/kg (screening dose-84.7 umol/kg) in […] in a two stage experiment; T/C1.2 = urine vol of treated rats / urine vol of control rats; assay type: functional; outline: as §2
Rattus norvegicus [13] = assay: Mean excretion of chloride in conscious rats at a dose of 100 mg/kg given orally; assay type: ADME, organism-based; set-up: dose 100 mg/kg, route oral; settings: in vivo, po; outline: as §1
Rattus norvegicus [14] = assay: Mean excretion of sodium in conscious rats at a dose of 30 mg/kg given orally; assay type: ADME, organism-based; set-up: dose 30 mg/kg, route oral; settings: in vivo, po; outline: as §3
Rattus norvegicus [15] = assay: Mean excretion of Cl- in conscious rats at a dose of 0.3 mg/kg given orally; assay type: ADME, organism-based, Urine; set-up: dose 0.3 mg/kg, route oral; settings: in vivo, po
Outline: (§4)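 Dose-response test in male Sprague-Dawley rats of about 160 g, fasted 24 h, with water withheld 1½ h before and during the test. Each rat got a single gavage of 25 mL/kg 0.9% saline with 0.5% carboxymethylcellulose carrying the agent (0.3–100 mg/kg range). Rats were housed two per metabolism cage, and urine was collected for 5 h. Mean urine volume (mL) was compared with controls (P < 0.05).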

Rattus norvegicus [16] = species: Rattus norvegicus; assay: […]; assay type: ADME, organism-based, Urine; set-up: dose 1 mg/kg, route oral; settings: in vivo, po, 1 mg/kg; outline: as §4
Rattus norvegicus [17] = assay: Mean excretion of potassium in conscious rats at a dose of 1.0 mg/kg given orally; assay type: ADME, organism-based; set-up: dose 1 mg/kg, route oral; settings: in vivo, po; outline: as §1
Rattus norvegicus [18] = assay: Mean excretion of chloride in conscious rats at a dose of 30 mg/kg given orally; assay type: ADME, organism-based; set-up: dose 30 mg/kg, route oral; settings: in vivo, po; outline: as §1
Rattus norvegicus [19] = species: Rattus norvegicus; assay: […]; assay type: ADME, organism-based, Urine; set-up: dose 0.3 mg/kg, route oral; settings: in vivo, po, 0.3 mg/kg; outline: as §4
Rattus norvegicus [20] = assay: Mean excretion of sodium in conscious rats at a dose of 100 mg/kg given orally; assay type: ADME, organism-based; set-up: dose 100 mg/kg, route oral; settings: in vivo, po; outline: as §3
Rattus norvegicus [21] = assay: Mean excretion of potassium in conscious rats at a dose of 3.0 mg/kg given orally; assay type: ADME, organism-based; set-up: dose 3 mg/kg, route oral; settings: in vivo, po; outline: as §1
Rattus norvegicus [22] = assay: Mean excretion of potassium in conscious rats at a dose of 0.3 mg/kg given orally; assay type: ADME, organism-based; set-up: dose 0.3 mg/kg, route oral; settings: in vivo, po; outline: as §1
Rattus norvegicus [23] = assay: Mean excretion of potassium in conscious rats at a dose of 30 mg/kg given orally; assay type: ADME, organism-based; set-up: dose 30 mg/kg, route oral; settings: in vivo, po; outline: as §1
Rattus norvegicus [24] = assay: Mean excretion of potassium in conscious rats at a dose of 10 mg/kg given orally; assay type: ADME, organism-based; set-up: dose 10 mg/kg, route oral; settings: in vivo, po; outline: as §1
Rattus norvegicus [25] = assay: Mean excretion of sodium in conscious rats at a dose of 10 mg/kg given orally; assay type: ADME, organism-based; set-up: dose 10 mg/kg, route oral; settings: in vivo, po; outline: as §3
Rattus norvegicus [26] = assay: Mean excretion of potassium in conscious rats at a dose of 100 mg/kg given orally; assay type: ADME, organism-based; set-up: dose 100 mg/kg, route oral; settings: in vivo, po; outline: as §1
[27] = Diuretic activity at 40 mg/kg (screening dose-84 umol/kg) in male […] in a one stage experiment; T/C = urine vol of treated rats / urine vol of control rats; assay type: functional; outline: as §2
[28] = Diuretic activity at 40 mg/kg (screening dose-84 umol/kg) in male […] in a two stage experiment; T/C1.2 = urine vol of treated rats / urine vol of control rats; assay type: functional; outline: as §2
[29] = Diuretic activity at 40 mg/kg (screening dose-90.5 umol/kg) in […] in a one stage experiment; T/C = urine vol of treated rats / urine vol of control rats; assay type: functional; outline: as §2
[30] = Diuretic activity at 40 mg/kg (screening dose-90.5 uM/Kg) in […] in a two stage experiment; T/C1.2 = urine vol of treated rats / urine vol of control rats; assay type: functional; outline: as §2

| SMILES | Mean excretion of Cl- (Rattus norvegicus [1]) [m equiv] | T/C 1 [2] | Mean urine volume (Rattus norvegicus [3]) [mL] | Mean excretion of Na+ (Rattus norvegicus [4]) [m equiv] | Mean urine volume (Rattus norvegicus [5]) [mL] | Mean excretion of Cl- (Rattus norvegicus [6]) [m equiv] | Mean excretion of Na+ (Rattus norvegicus [7]) [m equiv] | Mean excretion of Na+ (Rattus norvegicus [8]) [m equiv] | Mean excretion of Cl- (Rattus norvegicus [9]) [m equiv] | Mean urine volume (Rattus norvegicus [10]) [mL] | Mean urine volume (Rattus norvegicus [11]) [mL] | Mean excretion of Cl- (Rattus norvegicus [13]) [m equiv] | Mean excretion of Na+ (Rattus norvegicus [14]) [m equiv] | Mean excretion of Cl- (Rattus norvegicus [15]) [m equiv] | Mean urine volume (Rattus norvegicus [16]) [mL] | Mean excretion of K+ (Rattus norvegicus [17]) [m equiv] | Mean excretion of Cl- (Rattus norvegicus [18]) [m equiv] | Mean urine volume (Rattus norvegicus [19]) [mL] | Mean excretion of Na+ (Rattus norvegicus [20]) [m equiv] | Mean excretion of K+ (Rattus norvegicus [21]) [m equiv] | other results |
| --- | --- | --- | --- | --- | --- | --- | --- | --- | --- | --- | --- | --- | --- | --- | --- | --- | --- | --- | --- | --- | --- |
| COc1ccc(C(CN(C)C)c2nnc3n2-c2ccc(Cl)cc2C(c2ccccc2)=NC3)cc1 (stereo not drawn) | 0.75 | 2.77 | 10.47 | 0.67 | 4.98 | 0.93 | 0.66 | 0.68 | 0.71 | 12.25 | 5.74 | 1.65 | 1.58 | 0.71 | 4.81 | 0.25 | 1.55 | 4.13 | 1.91 | 0.23 | T/C 1.2 [12]: 5.57; Mean excretion of K+ (Rattus norvegicus [22]): 0.23 m equiv; Mean excretion of K+ (Rattus norvegicus [23]): 0.18 m equiv; Mean excretion of K+ (Rattus norvegicus [24]): 0.19 m equiv; Mean excretion of Na+ (Rattus norvegicus [25]): 0.93 m equiv; Mean excretion of K+ (Rattus norvegicus [26]): 0.26 m equiv |
| CN(C)CC(c1ccccc1)c1nnc2n1-c1ccc(Cl)cc1C(c1ccccc1Cl)=NC2 (stereo not drawn) | – | – | – | – | – | – | – | – | – | – | – | – | – | – | – | – | – | – | – | – | T/C 1 [27]: 1.87; T/C 1.2 [28]: 2.66 |
| CN(C)CC(c1ccccc1)c1nnc2n1-c1ccccc1C(c1ccccc1Cl)=NC2 (stereo not drawn) | – | – | – | – | – | – | – | – | – | – | – | – | – | – | – | – | – | – | – | – | T/C 1 [29]: 1.62 |
| COc1cccc(C(CN(C)C)c2nnc3n2-c2ccc(Cl)cc2C(c2ccccc2)=NC3)c1 (stereo not drawn) | 0.78 | 3.18 | 12.21 | 0.52 | 4.29 | 1.11 | 0.64 | 0.79 | 0.72 | 12.03 | 5.99 | 1.8 | 1.99 | 0.59 | 3.74 | 0.21 | 1.99 | 3.37 | 1.76 | 0.17 | T/C 1.2 [30]: 7.31; Mean excretion of K+ (Rattus norvegicus [22]): 0.22 m equiv; Mean excretion of K+ (Rattus norvegicus [23]): 0.24 m equiv; Mean excretion of K+ (Rattus norvegicus [24]): 0.17 m equiv; Mean excretion of Na+ (Rattus norvegicus [25]): 1.13 m equiv; Mean excretion of K+ (Rattus norvegicus [26]): 0.3 m equiv |
| COc1ccccc1C(CN(C)C)c1nnc2n1-c1ccc(Cl)cc1C(c1ccccc1)=NC2 (stereo not drawn) | 0.8 | 2.69 | 5.19 | 0.63 | 5.38 | 0.71 | 0.6 | 0.68 | 0.69 | 4.56 | 4.92 | 0.69 | 0.61 | 0.69 | 5.08 | 0.23 | 0.76 | 4.8 | 0.6 | 0.24 | T/C 1.2 [12]: 5.03; Mean excretion of K+ (Rattus norvegicus [22]): 0.17 m equiv; Mean excretion of K+ (Rattus norvegicus [23]): 0.23 m equiv; Mean excretion of K+ (Rattus norvegicus [24]): 0.22 m equiv; Mean excretion of Na+ (Rattus norvegicus [25]): 0.72 m equiv; Mean excretion of K+ (Rattus norvegicus [26]): 0.26 m equiv |
| CN(C)CC(c1cccc(Cl)c1)c1nnc2n1-c1ccc(Cl)cc1C(c1ccccc1)=NC2 (stereo not drawn) | – | – | – | – | – | – | – | – | – | – | – | – | – | – | – | – | – | – | – | – | T/C 1 [27]: 1.86; T/C 1.2 [28]: 3.2 |
